Assay outcomes (PubChem)
ERa SRC1 inh: ER-alpha (human) coactivator binding inhibition. TR-FRET ER-alpha LBD / SRC-1 peptide, estradiol-bound. P03372. 86,000 compounds, 1.7% hits. inhibition, % at 25.6 µM; in the data active = inhibition above about 50%
HIV Rev-RRE inh: disrupts HIV-1 Rev binding to RRE RNA. AID 704. Rev peptide-RRE RNA binding, FRET. 97,000 compounds, 0.79% hits. inhibition, % at 8 µM;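 active = inhibition above the screen-wide mean plus 3 SD, cut at about 35% in these data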
Target sequence (P05866 whole entry, looked up): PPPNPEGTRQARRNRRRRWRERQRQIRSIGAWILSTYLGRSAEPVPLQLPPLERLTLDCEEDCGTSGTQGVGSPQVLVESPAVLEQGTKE
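Assay system: labelled RRE RNA duplex and labelled Rev peptide / Medium: HEPES pH 7.5 salt buffer with EDTA / Reagent: labelled Rev peptide / Schedule: 5 + 15 min at 25 °C / Signal: FRET, excitation 480 nm, emission 540 nm donor and 671 nm acceptor / Benchmarks: DMSO and neomycin B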
sEH inhibitor: inhibitors of human soluble epoxide hydrolase. P34913. recombinant human sEH enzymatic activity assay. inhibition, % at 2 µM. 91,000 compounds, 0.34% hits. AID 707; in the data active = inhibition above about 80%
sEH activator: increases human soluble epoxide hydrolase activity | AID 717 | purified human sEH enzymatic activity, activator screen | activation, % at 2 µM | 91,000 compounds, 0.04% hits; in the data active = activation above about 37%
ERb coact inh: ER-beta (human) coactivator binding inhibition; AID 633; inhibition, % at 25.6 µM; 86,000 compounds, 1.3% hits; Q92731; TR-FRET ER-beta LBD / SRC1-Cy5 peptide binding; receptor agonist-loaded with 1 µM estradiol;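 active = compounds whose percent inhibition of the receptor-coactivator binding signal exceeds about 50% in the single-dose screen, limit read from the data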
Target sequence (Q92731 whole entry, looked up, the tested form may be a part): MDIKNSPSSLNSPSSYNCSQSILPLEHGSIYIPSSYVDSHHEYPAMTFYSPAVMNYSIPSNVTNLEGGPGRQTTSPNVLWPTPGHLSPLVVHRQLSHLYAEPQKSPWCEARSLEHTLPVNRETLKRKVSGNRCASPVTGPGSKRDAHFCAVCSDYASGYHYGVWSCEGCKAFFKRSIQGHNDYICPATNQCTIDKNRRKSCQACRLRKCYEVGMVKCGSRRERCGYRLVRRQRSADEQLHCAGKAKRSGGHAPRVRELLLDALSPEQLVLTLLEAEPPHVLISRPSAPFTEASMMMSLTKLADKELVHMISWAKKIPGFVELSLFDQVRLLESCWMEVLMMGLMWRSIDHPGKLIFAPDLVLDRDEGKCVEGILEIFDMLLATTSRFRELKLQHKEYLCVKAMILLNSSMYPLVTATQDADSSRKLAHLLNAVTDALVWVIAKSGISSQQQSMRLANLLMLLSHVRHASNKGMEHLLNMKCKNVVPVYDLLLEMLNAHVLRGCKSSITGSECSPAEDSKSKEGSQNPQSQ
ERa SRC1 pot: ER-alpha (human) coactivator binding potentiation; coactivator binding (% of control), % at 25.6 µM; P03372; 86,000 compounds, 1.3% hits; TR-FRET ERalpha-LBD/SRC-Cy5 coactivator binding, 2 h; 100 = basal binding, no effect; in the data active = activity above about 200%;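 also: binding measured in presence of low estradiol as agonist stimulus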
Each line names hits and unclear results; the compound was inactive in the other large screens; [ ] = dose if it differs, or a comment. In the library only some 3.5% were active in any assay of this set; here they are far more common.

COc1ccc(OCC(=O)OCCN2C(=O)c3ccccc3C2=O)cc1	ERa SRC1 inh 59[fluorescence artefact?]
Nc1nnnn1/N=C/c1cccc(Oc2ccccc2)c1	none (no result: sEH inhibitor, sEH activator)
COc1ccccc1-c1noc(-c2cc(OC)c(OC)c(OC)c2)n1	none
CCN1CCN(S(=O)(=O)Cc2ccccc2)CC1	none
Cn1cnnc1SCC(=O)Nc1sc2c(c1C(N)=O)CCC2	ERa SRC1 inh 94[fluorescence artefact?], ERb coact inh 93[fluorescence artefact?]
CN1Cc2cc(C(=O)c3cc(Cl)cc(CSc4ncccn4)c3O)cnc2NC1=O	ERa SRC1 inh 56
CCOC(=O)c1cnn(-c2nc(-c3ccccc3)nc3c2COC(C)(C)C3)c1N	none (no result: HIV Rev-RRE inh, sEH inhibitor, sEH activator)
COc1ccc(Cl)cc1-c1nc(-c2ccncc2)no1	ERa SRC1 pot 268.4
CC(C)CSc1nc2c(c(=O)[nH]c(=O)n2C)n1CC(O)COc1cccc2ccccc12 (configuration not stated)	ERb coact inh 56
COC(=O)c1sc(NC(=O)COc2ccc(C)cc2)nc1C	none
Cc1nnc2sc(-c3ccc(NC(=O)c4ccc(-c5ccc(Br)cc5)o4)cc3)nn12	ERa SRC1 inh 69.3
CCC1=NNc2cccc3c(OC)ccc1c23	ERa SRC1 inh 99[fluorescence artefact?], ERb coact inh 100[fluorescence artefact?]
CCc1nc2sc3c(c2c(=O)n1N)CCC3	none
O=C1CCCCCN1CSc1nc2ccccc2s1	none
Cc1ccc(-c2nn3c(C)nnc3s2)cc1NC(=O)c1ccc(Br)o1	none
O=C(N1CCOCC1)N1CCN(Cc2ccccc2)CC1	ERa SRC1 pot 545[fluorescence artefact?]
COc1ccccc1NC(=O)c1c(NC(=O)c2ccco2)sc2c1CCC2	ERa SRC1 inh 70[fluorescence artefact?]
CCn1c2ccccc2c2cc(NC(=O)c3ccc(Br)o3)ccc21	HIV Rev-RRE inh 76
CCN(CC)S(=O)(=O)c1ccc(C(=O)NCc2ccc(C)cc2)cc1	ERb coact inh 61.5
CCc1ccc(S(=O)(=O)c2n[nH]n3c2nc(=O)c2ccccc23)cc1	ERa SRC1 pot 560.5[fluorescence artefact?]
CCn1c(SCC(=O)c2ccc(CNC(C)=O)o2)nnc1-c1cccs1	ERa SRC1 inh 58
COc1ccc2nc(N3CCC(O)CC3)c(C#N)cc2c1	HIV Rev-RRE inh 37.2
CCOc1ccc(NC(=O)CSC(N)=O)cc1	none (no result: HIV Rev-RRE inh, sEH inhibitor, sEH activator)
CN1CCc2c(sc3c2C(=O)NC(/C=C/c2ccco2)N3)C1 (configuration not stated)	ERb coact inh 54[fluorescence artefact?]
CCC(=O)Oc1ccc(C(=O)Nc2cccc(C(=O)c3ccccc3)c2)cc1	none (no result: ERa SRC1 inh, ERb coact inh, ERa SRC1 pot)
Cc1cccn2c(N)c(-c3ccccc3)nc12	HIV Rev-RRE inh 108[fluorescence artefact?]
Cc1ccc(N(C(C)C(=O)Nc2cc(Cl)ccc2Oc2ccccc2)S(C)(=O)=O)cc1 (configuration not stated)	none (no result: ERa SRC1 inh, ERb coact inh, ERa SRC1 pot)
COc1ccc(-c2cc3ccccc3oc2=O)cc1NC(=O)c1ccc(Br)o1	ERa SRC1 inh 66.0[fluorescence artefact?], ERa SRC1 pot 231.3
O=C(NC1CCCC1)c1ccc2nc[nH]c2c1	none
CC12CC(NC(=O)N1c1cccc(C(=O)NCc3ccc4c(c3)OCO4)c1)c1cc(Cl)ccc1O2 (configuration not stated)	none
O=C(Nc1ccc(O)cc1)c1cc(S(=O)(=O)N2CCCC2)ccc1Cl	none
Cc1ccc(-c2nn3c(C)nnc3s2)cc1NC(=O)c1ccc(-c2ccc(Cl)cc2Cl)o1	ERa SRC1 inh 67.4[fluorescence artefact?] (no result: HIV Rev-RRE inh, sEH inhibitor, sEH activator)
OCc1nc2ccccc2n1CC(O)Cn1ccc2ccccc21 (configuration not stated)	none
CC(C)(C)c1cnnn1-c1ccc(NC(=O)c2ccc3c(c2)OCO3)cc1	sEH inhibitor 93
Cc1ccnc(NS(=O)(=O)c2ccc(NC(=O)c3ccc(C)o3)cc2)n1	none
N=c1oc2c3c4c(cc2cc1C(=O)Nc1ccccc1)CCCN4CCC3	HIV Rev-RRE inh 127[fluorescence artefact?] (no result: ERa SRC1 inh, ERb coact inh, ERa SRC1 pot)
COc1ccc(C2/C(=C(\O)c3ccc4c(c3)OCCO4)C(=O)C(=O)N2CCCN(C)C)cc1 (configuration not stated)	none
CCCC(=O)NCc1ccc2c(c1)cc(C)n2C	none (no result: sEH inhibitor, sEH activator)
N#Cc1c(-c2ccccc2)cc(-c2ccco2)c(C#N)c1N	ERa SRC1 inh 80.3, HIV Rev-RRE inh 36.8, ERb coact inh 56.5
COc1ccc(-c2cc(C(=O)OC3CCOC3=O)c3ccccc3n2)cc1OC (configuration not stated)	none
O=C(Nc1sc2c(c1C(=O)O)CCC2)c1cccs1	none
COC(=O)C1=C(C)N=c2s/c(=C/c3ccoc3)c(=O)n2C1c1ccccc1 (configuration not stated)	HIV Rev-RRE inh 50.7
Cc1csc2nc(CCNS(=O)(=O)c3ccc4c(c3)OCCO4)cn12	ERa SRC1 inh 54
COc1ccc(NC(=O)CC(Cc2ccccc2)C(=O)O)cc1 (configuration not stated)	none
CCC(C)n1c(C)nc2c(c1=O)c1nc3ccccc3nc1n2-c1ccc2c(c1)OCCO2 (configuration not stated)	ERa SRC1 pot 256[fluorescence artefact?] (no result: HIV Rev-RRE inh, sEH inhibitor, sEH activator)
COc1cc2c(cc1OC)C(c1ccc(-c3cc(Cl)ccc3Cl)o1)=NCC2	ERa SRC1 pot 253.3[fluorescence artefact?]
CCOc1ccccc1C1C(C#N)=C(N)Nc2onc(-c3ccccc3)c21 (configuration not stated)	ERa SRC1 pot 378
CCOc1ccc(CC2S/C(=N/c3ccccn3)NC2=O)cc1 (configuration not stated)	ERa SRC1 pot 331
Cc1cc(C)c(S(=O)(=O)c2c(C)cccc2C)c(Cl)n1	none (no result: ERa SRC1 inh, ERb coact inh, ERa SRC1 pot)
CC(=O)c1cccc(NC(=O)C2CCN(S(C)(=O)=O)CC2)c1	none
O=c1oc2ccccc2c(Nc2cccc(O)c2)c1[N+](=O)[O-]	none
CC(C)C(C(=O)Nc1ncn[nH]1)N1C(=O)c2ccccc2C1=O (configuration not stated)	none
N#CC(C(=O)NCCc1ccccc1)c1nc2ccccc2nc1N1CCCCC1 (configuration not stated)	none
CCc1ccc2nc(NC(=O)CSCc3c(C)noc3C)sc2c1	ERb coact inh 91[fluorescence artefact?]
COc1ccc(-c2nc(-c3ccc(Br)cc3)no2)c(OC)c1	ERa SRC1 pot 205.7[fluorescence artefact?]
Cn1c(-n2c(CCCN3C(=O)c4ccccc4C3=O)nc3ccccc3c2=O)nc2ccccc21	none
c1ccc(Cn2c(-c3ccco3)nc3nc4ccccc4nc32)cc1	sEH activator 37.9
COCCNC(=O)c1ccc(CS(=O)(=O)c2ccc(C)cc2)o1	none
COC(=O)c1cc2c(s1)-c1ccccc1OC2	sEH activator 44 (no result: HIV Rev-RRE inh)
C=CCn1c(=O)[nH]c2cc(C(=O)N3CCN(c4ccc(C(C)=O)cc4)CC3)ccc2c1=O	ERa SRC1 inh 68
COCC(C)NC(=O)c1cccc(Cl)c1 (configuration not stated)	none
C[C@]12CC[C@@H]3c4ccc(O)cc4CC[C@H]3[C@@H]1CC[C@@H]2OC(=O)CCC(=O)O	none (no result: HIV Rev-RRE inh, sEH inhibitor, sEH activator)
CC(C)n1c(/N=C/c2c[nH]c3ccccc23)nc2ccccc21	none
Cc1ccc(C(=O)Nc2nc3ccccc3n3nnnc23)cc1	none
CCOc1cccc(C(=O)Nc2cccc(-c3nc4ncccc4o3)c2C)c1	none
